Reference: ChEMBL document CHEMBL1148725, “2,2,2-Trichloro-N-({2-[2-(dimethylamino)ethyl]-1,3-dioxo-2,3-dihydro-1H-benzo[de]isoquinolin- 5-yl}carbamoyl)acetamide (UNBS3157), a novel nonhematotoxic naphthalimide derivative with potent antitumor activity” (J Med Chem, 2007)
The source made the active and inactive calls. The rule behind the calls is not given here.

What was measured:
[1] = system: PC-3; test: Induction of senescence in human PC3 cells; assay type: functional, cell-based
Procedure, shortened: (§1)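 SA-β-galactosidase staining of PC-3 and DU-145 prostate cancer cells after 72 h at 10 µM; adriamycin 20 nM as positive control; expressed as percentage of positively stained cells.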

[2] = system: DU-145; test: Induction of senescence in human DU145 cells; assay type: functional, cell-based; procedure, shortened: as §1
[3] = Antiproliferative activity against U373MG cells after 72 hrs by MTT assay; assay type: functional, cell-based, Homo sapiens, U-373MG ATCC; settings: Homo sapiens, U373 MG, 72 h
Procedure, shortened: (§2)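 Cells cultured with each compound for three days; growth then read by the MTT colorimetric assay and reported as IC50 (µM).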

[4] = system: L1210; test: Antitumor activity in L1210 cells xenografted B6D2F1 mouse at 10 mg/kg, ip relative to control; assay type: functional; settings: route intraperitoneal
Procedure, shortened: (§3)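 Mice grafted with L1210 leukaemia cells on day 0, then dosed i.p. four times weekly on days 1-4 and 8-11. Five mice per group. Outcome is %T/C, the median survival of treated over control. Kruskal-Wallis test followed by Dunn comparisons against control.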

[5] = system: LoVo; test: Antiproliferative activity against LoVo cells after 72 hrs by MTT assay; assay type: functional, cell-based, Homo sapiens; settings: Homo sapiens, LoVo, 72 h; procedure, shortened: as §2
[6] = system: HCT-15; test: Antiproliferative activity against HCT15 cells after 72 hrs by MTT assay; assay type: functional, cell-based, Homo sapiens; settings: Homo sapiens, HCT-15, 72 h; procedure, shortened: as §2
[7] = system: L1210; test: Antitumor activity in L1210 cells xenografted B6D2F1 mouse at 40 mg/kg, ip relative to control; assay type: functional; settings: route intraperitoneal; procedure, shortened: as §3
[8] = system: L1210; test: Antitumor activity in L1210 cells xenografted B6D2F1 mouse at 20 mg/kg, ip relative to control; assay type: functional; settings: route intraperitoneal; procedure, shortened: as §3
[9] = system: Mus musculus; test: Hematotoxicity in ip dosed B6D2F1 mouse assessed as decrease in platelet count; assay type: organism-based; settings: in vivo
Procedure, shortened: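 Healthy female B6D2F1 mice, 10 per group, dosed i.p. three times weekly for five weeks at two dose levels set relative to MTD. Vehicle DMSO/saline 5:95 v/v. Killed 3 days after the last dose; blood platelet, RBC and WBC counts taken with a Coulter counter.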

[10] = system: MCF7; test: Antiproliferative activity against MCF7 cells after 72 hrs by MTT assay; assay type: functional, cell-based, Homo sapiens; settings: Homo sapiens, MCF7, 72 h; procedure, shortened: as §2
[11] = Toxicity in ip dosed B6D2F1 mouse; assay type: organism-based; settings: in vivo
Procedure, shortened: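 Acute MTD was set by a single i.p. dose to groups of three healthy female B6D2F1 mice, at 2.5, 5, 10, 20, 40, 80 and 160 mg/kg. The MTD is the dose just below the lowest dose that killed at least one mouse.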

[12] = system: A549; test: Antiproliferative activity against A549 cells after 72 hrs by MTT assay; assay type: functional, cell-based, Homo sapiens; settings: Homo sapiens, A549, 72 h; procedure, shortened: as §2
[13] = system: L1210; test: Antitumor activity in L1210 cells xenografted B6D2F1 mouse at 80 mg/kg, ip relative to control; assay type: functional; settings: route intraperitoneal; procedure, shortened: as §3
[14] = system: L1210; test: Antitumor activity in L1210 cells xenografted B6D2F1 mouse at 120 mg/kg, ip relative to control; assay type: functional; settings: route intraperitoneal; procedure, shortened: as §3
[15] = Antiproliferative activity against Hs683 cells after 72 hrs by MTT assay; assay type: functional, cell-based, Homo sapiens, Hs 683; settings: Homo sapiens, Hs 683, 72 h; procedure, shortened: as §2
[16] = system: Mus musculus; test: Toxicity in B6D2F1 mouse at 120 mg/kg, ip; assay type: organism-based; parameters: dose 120 mg/kg, route intraperitoneal; settings: in vivo
Procedure, shortened: (§4)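 Healthy female B6D2F1 mice, 10 per group, dosed i.p. in DMSO/saline (5:95 v/v) three times weekly for five weeks at two levels set relative to MTD; sacrificed 3 days after final dose; platelet, RBC and WBC counted by Coulter counter.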

[17] = species: Homo sapiens; test: Inhibition of human topoisomerase 2 at 50 uM by plasmid linearization assay
[18] = system: Mus musculus; test: Hematotoxicity in B6D2F1 mouse assessed as platelet count at 2.5 mg/kg, iv; assay type: organism-based; parameters: dose 2.5 mg/kg, route intravenous; settings: in vivo
[19] = system: Mus musculus; test: Hematotoxicity in B6D2F1 mouse assessed as WBC count at 10 mg/kg, po; assay type: organism-based; parameters: dose 10 mg/kg, route oral; settings: in vivo
[20] = system: Mus musculus; test: Hematotoxicity in B6D2F1 mouse assessed as platelet count at 2.5 mg/kg, po; assay type: organism-based; parameters: dose 2.5 mg/kg, route oral; settings: in vivo
[21] = system: Mus musculus; test: Hematotoxicity in B6D2F1 mouse assessed as platelet count at 10 mg/kg, po; assay type: organism-based; parameters: dose 10 mg/kg, route oral; settings: in vivo
[22] = system: Mus musculus; test: Hematotoxicity in B6D2F1 mouse assessed as RBC count at 5 mg/kg, iv; assay type: organism-based; parameters: dose 5 mg/kg, route intravenous; settings: in vivo
[23] = system: Mus musculus; test: Hematotoxicity in B6D2F1 mouse assessed as platelet count at 5 mg/kg, po; assay type: organism-based; parameters: dose 5 mg/kg, route oral; settings: in vivo
[24] = system: Mus musculus; test: Hematotoxicity in B6D2F1 mouse assessed as WBC count at 5 mg/kg, iv; assay type: organism-based; parameters: dose 5 mg/kg, route intravenous; settings: in vivo
[25] = system: Mus musculus; test: Hematotoxicity in B6D2F1 mouse assessed as WBC count at 2.5 mg/kg, po; assay type: organism-based; parameters: dose 2.5 mg/kg, route oral; settings: in vivo
[26] = system: Mus musculus; test: Hematotoxicity in B6D2F1 mouse assessed as RBC count at 2.5 mg/kg, iv; assay type: organism-based; parameters: dose 2.5 mg/kg, route intravenous; settings: in vivo
[27] = system: Mus musculus; test: Hematotoxicity in B6D2F1 mouse assessed as RBC count at 10 mg/kg, po; assay type: organism-based; parameters: dose 10 mg/kg, route oral; settings: in vivo
[28] = system: Mus musculus; test: Toxicity in B6D2F1 mouse at 40 mg/kg, ip; assay type: organism-based; parameters: dose 40 mg/kg, route intraperitoneal; settings: in vivo
[29] = system: Mus musculus; test: Hematotoxicity in B6D2F1 mouse assessed as RBC count at 2.5 mg/kg, po; assay type: organism-based; parameters: dose 2.5 mg/kg, route oral; settings: in vivo
[30] = system: Mus musculus; test: Hematotoxicity in B6D2F1 mouse assessed as RBC count at 5 mg/kg, po; assay type: organism-based; parameters: dose 5 mg/kg, route oral; settings: in vivo
[31] = system: Mus musculus; test: Hematotoxicity in B6D2F1 mouse assessed as WBC count at 2.5 mg/kg, iv; assay type: organism-based; parameters: dose 2.5 mg/kg, route intravenous; settings: in vivo
[32] = system: Mus musculus; test: Hematotoxicity in B6D2F1 mouse assessed as WBC count at 5 mg/kg, po; assay type: organism-based; parameters: dose 5 mg/kg, route oral; settings: in vivo
[33] = system: L1210; test: Antitumor activity in L1210 cells xenografted B6D2F1 mouse at 5 mg/kg, ip relative to control; assay type: functional; settings: route intraperitoneal; procedure, shortened: as §3
[34] = system: Mus musculus; test: Toxicity in B6D2F1 mouse at 80 mg/kg, ip; assay type: organism-based; parameters: dose 80 mg/kg, route intraperitoneal; settings: in vivo; procedure, shortened: as §4
[35] = system: Mus musculus; test: Hematotoxicity in B6D2F1 mouse assessed as platelet count at 5 mg/kg, iv; assay type: organism-based; parameters: dose 5 mg/kg, route intravenous; settings: in vivo

COc1cccc2c1C(=O)c1c(O)c3c(c(O)c1C2=O)C[C@@](O)(C(=O)CO)C[C@@H]3O[C@H]1C[C@H](N)[C@H](O)[C@H](C)O1
Activity [1]: inactive | Activity [2]: Active

CN(C)CCN1C(=O)c2cccc3cc(/N=C\c4ccc5c(c4)OCO5)cc(c23)C1=O
IC50 [3]: > 10 µM | Activity [4]: 115% | IC50 [5]: 8.3 µM | IC50 [6]: 9 µM | Activity [7]: 165% | Activity [8]: 150% | Activity [9]: Toxic | IC50 [10]: > 10 µM | MTD [11]: 80 mg/kg | IC50 [12]: > 10 µM | Activity [13]: 288% | Activity [14]: 41% | IC50 [15]: > 10 µM | Activity [16]: Toxic

CC(=O)Nc1cc2c3c(cccc3c1)C(=O)N(CCN(C)C)C2=O
Activity [17]: Active | Activity [18]: 470 10^3 /uL | IC50 [3]: 9 µM | Activity [19]: 2.66 10^3 /uL | Activity [20]: 961 10^3 /uL | Activity [4]: 149% | Activity [21]: 922 10^3 /uL | IC50 [5]: > 10 µM | Activity [22]: 9.59 10^6 /uL | Activity [23]: 968 10^3 /uL | Activity [24]: 2.5 10^3 /uL | Activity [25]: 2.66 10^3 /uL | Activity [26]: 9.74 10^6 /uL | IC50 [6]: 7.8 µM | Activity [7]: 48% | Activity [27]: 9.64 10^6 /uL | Activity [8]: >300% | Activity [28]: Toxic | Activity [29]: 10.01 10^6 /uL | Activity [30]: 10.25 10^6 /uL | Activity [31]: 3.97 10^3 /uL | IC50 [10]: > 10 µM | Activity [32]: 2.74 10^3 /uL | MTD [11]: 40 mg/kg | IC50 [12]: > 10 µM | Activity [13]: 47% | IC50 [15]: > 10 µM | Activity [33]: 111% | Activity [34]: Toxic | Activity [35]: 351 10^3 /uL
